Test results from ChEMBL document CHEMBL1121854, “New antiarrhythmic agents. 5. alpha-Aminoaceto-2,6-xylidides with functionalized amide alkyl substituents” (J Med Chem, 1981).

How the values were obtained:
Mus musculus [1] = assay: Acute CNS toxicity against arrhythmogenic effects of chloroform in mice after sc administration.; assay type: functional; details: Central nervous system
Mus musculus [2] = assay: Antiarrhythmic activity against arrhythmogenic effects of chloroform in mice after sc administration.; assay type: functional; details: Heart
Method in brief: (§1)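 At 20 min they were exposed to chloroform until respiratory arrest, then given a thoracotomy. Leads I and II plus an epicardial ECG were recorded for 30–40 s. Tachycardia was defined as ≥5 s with a ventricular rate >520 beats/min; absence meant protection.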

[3] = Therapeutic index is defined as the ratio of ED50(ataxia)/ED50(protection); details: read-out: Therapeutic index
Method in brief: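 Ratio of ED50 for ataxia to ED50 for protection against chloroform-induced ventricular tachycardia in mice. Both ED50 values were derived by Berkson's logit chi-square method from percent responders across dose groups.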

Mus musculus [4] = assay: Acute CNS toxicity against arrhythmogenic effects of chloroform in mice after sc administration; assay type: functional; details: Central nervous system
Ovis aries [5] = assay: Duration of spinal anesthesia at the digits of the hind limbs was measured in sheep at dose.40(mg/kg); assay type: functional, Hindlimb
Method in brief: (§2)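 Sterile solutions held 20 mg/mL base (2%) and 50 mg/mL glucose, made from the salts and adjusted to pH 6.1–6.5 with dilute NaOH. 2 mL was injected intrathecally in sheep. Onset of block was recorded at the anal region and hind-limb digits. Duration of pain block at both sites and of loss of weight support was noted. 5% glucose served as vehicle control.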

Ovis aries [6] = assay: Duration of spinal anesthesia at the weight support was measured in sheep at dose.40(mg/kg); assay type: functional; method in brief: as §2
Ovis aries [7] = assay: Duration of spinal anesthesia at the anal region was measured in sheep at dose.40(mg/kg); assay type: functional; method in brief: as §2
Mus musculus [8] = assay: Antiarrhythmic activity against arrhythmogenic effects of chloroform in mice after sc administration; assay type: functional; details: Heart; method in brief: as §1
Ovis aries [9] = assay: Onset of spinal anesthesia at the anal region was measured in sheep at dose 40(mg/kg); assay type: functional; method in brief: as §2
Ovis aries [10] = assay: Onset of spinal anesthesia at the digits of the hind limbs was measured in sheep at dose 40(mg/kg); assay type: functional, Hindlimb; method in brief: as §2
Ovis aries [11] = assay: Onset of spinal anesthesia at the anal region was measured in sheep at dose 40(mg/kg); 5-50; assay type: functional; method in brief: as §2
Ovis aries [12] = assay: Duration of spinal anesthesia at the anal region was measured in sheep at dose. 40 mg/kg; 50-300; assay type: functional; method in brief: as §2
Ovis aries [13] = assay: Duration of spinal anesthesia at the weight support was measured in sheep at dose. 40 mg/kg; 0-165; assay type: functional; method in brief: as §2
Ovis aries [14] = assay: Duration of spinal anesthesia at the digits of the hind limbs was measured in sheep at dose. 40 mg/kg; 0-140; assay type: functional, Hindlimb; method in brief: as §2
Ovis aries [15] = assay: Onset of spinal anesthesia at the digits of the hind limbs was measured in sheep at dose 40 (mg/kg); 5-50
Ovis aries [16] = assay: Duration of spinal anesthesia at the anal region was measured in sheep at dose 40(mg/kg); assay type: functional; method in brief: as §2
Ovis aries [17] = assay: Duration of spinal anesthesia at the weight support was measured in sheep at dose 40(mg/kg); assay type: functional; method in brief: as §2
Ovis aries [18] = assay: Duration of spinal anesthesia at the digits of the hind limbs was measured in sheep at dose 40(mg/kg); assay type: functional, Hindlimb; method in brief: as §2
Ovis aries [19] = assay: Onset of spinal anesthesia at the anal region was measured in sheep at dose 30(mg/kg); assay type: functional
Ovis aries [20] = assay: Onset of spinal anesthesia at the digits of the hind limbs was measured in sheep at dose 30(mg/kg); assay type: functional, Hindlimb
Ovis aries [21] = assay: Duration of spinal anesthesia at the digits of the hind limbs was measured in sheep at dose 10(mg/kg); assay type: functional, Hindlimb
Ovis aries [22] = assay: Duration of spinal anesthesia at the anal region was measured in sheep at dose 10(mg/kg); assay type: functional
Ovis aries [23] = assay: Onset of spinal anesthesia at the digits of the hind limbs was measured in sheep at dose 10 (mg/kg); assay type: functional, Hindlimb
Ovis aries [24] = assay: Duration of spinal anesthesia at the weight support was measured in sheep at dose 10(mg/kg); assay type: functional
Ovis aries [25] = assay: Onset of spinal anesthesia at the anal region was measured in sheep at dose 10(mg/kg); assay type: functional

## CCOCCN(C(=O)CN(CC)CC)c1c(C)cccc1C
Mus musculus [1]
  ED50: 80 µmol/kg
Mus musculus [2]
  ED50: 60 µmol/kg
[3]
  selectivity ratio: 1.3

## Cc1cccc(C)c1N(CCN)C(=O)CN
Mus musculus [1]
  ED50: 1050 µmol/kg
Mus musculus [2]
  ED50: 390 µmol/kg
[3]
  selectivity ratio: 2.7

## CCN(CC)CCN(C(=O)CN(CC)CC)c1c(C)cccc1C
Mus musculus [4]
  ED50: 600 µmol/kg
Ovis aries [5]
  Duration of block: 0 min
[3]
  selectivity ratio: 1.3
Ovis aries [6]
  Duration of block: 0 min
Ovis aries [7]
  Duration of block: 0 min
Mus musculus [8]
  ED50: 460 µmol/kg

## CCN(CC)CC(=O)N(CCN)c1c(C)cccc1C
Mus musculus [1]
  ED50: 560 µmol/kg
Mus musculus [2]
  ED50: 120 µmol/kg
Ovis aries [9]
  Onset of block: 5 min
Ovis aries [5]
  Duration of block: 132 min
[3]
  selectivity ratio: 4.7
Ovis aries [10]
  Onset of block: 15 min
Ovis aries [6]
  Duration of block: 195 min
Ovis aries [7]
  Duration of block: 270 min

## Cc1cccc(C)c1N(CCO)C(=O)CN
Mus musculus [4]
  ED50: 1080 µmol/kg
[3]
  selectivity ratio: 0.9
Mus musculus [8]
  ED50: 1260 µmol/kg

## CCN(CC)CC(=O)N(CCO)c1c(C)cccc1C
Mus musculus [1]
  ED50: 490 µmol/kg
Mus musculus [2]
  ED50: 180 µmol/kg
[3]
  selectivity ratio: 2.7

## CCCN(C(=O)CN(CC)CC)c1c(C)cccc1C
Mus musculus [1]
  ED50: 150 µmol/kg
Mus musculus [2]
  ED50: 170 µmol/kg
[3]
  selectivity ratio: 0.9

## CCN(CC)CCN(C(=O)CN)c1c(C)cccc1C
Mus musculus [1]
  ED50: 1130 µmol/kg
Ovis aries [11]
  Onset of block: 19 min
Mus musculus [2]
  ED50: 690 µmol/kg
Ovis aries [12]
  Duration of block: 50 min
[3]
  selectivity ratio: 1.6
Ovis aries [13]
  Duration of block: 0 min
Ovis aries [14]
  Duration of block: 0 min
Ovis aries [15]
  Onset of block: 19 min

## CCN(CC)CCN(C(=O)CN1C(=O)c2ccccc2C1=O)c1c(C)cccc1C
Mus musculus [4]
  ED50: 10 µmol/kg
[3]
  selectivity ratio: 1
Mus musculus [8]
  ED50: 10 µmol/kg

## CCN(CC)CC(=O)N(CC)c1c(C)cccc1C
Mus musculus [1]
  ED50: 210 µmol/kg
Mus musculus [2]
  ED50: 140 µmol/kg
[3]
  selectivity ratio: 1.5

## CCOCCN(C(=O)CN)c1c(C)cccc1C
Mus musculus [1]
  ED50: 170 µmol/kg
Mus musculus [2]
  ED50: 190 µmol/kg
[3]
  selectivity ratio: 0.9

## OC[C@H]1OC(O)[C@H](O)[C@@H](O)[C@@H]1O (some centres undefined) [DEXTROSE]
Ovis aries [16]
  Duration of block: 0 min
Ovis aries [17]
  Duration of block: 0 min
Ovis aries [18]
  Duration of block: 0 min

## Cc1cccc(C)c1NC(=O)CN [GLYCINEXYLIDIDE]
Mus musculus [4]
  ED50: 620 µmol/kg
[3]
  selectivity ratio: 0.7
Mus musculus [8]
  ED50: 840 µmol/kg

## CCN(CC)CC(=O)Nc1c(C)cccc1C [LIDOCAINE]
Mus musculus [4]
  ED50: 180 µmol/kg
Ovis aries [19]
  Onset of block: 1 min
Ovis aries [20]
  Onset of block: 1.4 min
Mus musculus [8]
  ED50: 210 µmol/kg

## CCCCNc1ccc(C(=O)OCCN(C)C)cc1 [TETRACAINE]
Ovis aries [21]
  Duration of block: 285 min
Ovis aries [22]
  Duration of block: 302 min
Ovis aries [23]
  Onset of block: 1.2 min
Ovis aries [24]
  Duration of block: 458 min
Ovis aries [25]
  Onset of block: 1.13 min

## Cc1cccc(C)c1NC(=O)C(C)N (centres undefined) [TOCAINIDE]
Mus musculus [4]
  ED50: 760 µmol/kg
[3]
  selectivity ratio: 1.4
Mus musculus [8]
  ED50: 550 µmol/kg
